# Active and inactive are the calls of the source. The rule behind the calls is not given here.
# Legend:
# Mus musculus [1] = assay: Antihypersensitivity against TNCB-induced contact hypersensitivity in BALB/c mouse ear assessed as inhibition of edema at 0.5 mg/ear applied […] after 30 mins, 24 hrs and 48 hrs of TNCB challenge measured after 24 hrs relative to control; type: functional
# Procedure, shortened: (§1)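 Female BALB/c mice (7–9 weeks) challenged on each ear with 10 μL 1% TNCB in acetone six days after sensitization. Compounds given at 0.5 mg/ear in EtOH–H2O 8:2 at 30 min, 24 h and 48 h. Ear thickness measured by micrometer at 24 and 72 h. Edema is inflamed minus naive thickness; inhibition versus control. Dunnett's test.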
# Mus musculus [2] = species: Mus musculus; assay: Antihypersensitivity activity against TNCB-induced contact hypersensitivity in BALB/c mouse ear assessed as decrease IL1-beta levels at 0.5 mg/ear measured at 24 hrs by ELISA relative to control; type: functional
# Procedure, shortened: (§2)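 Acute CHS: female BALB/c mice challenged with 1% TNCB (10 μL/ear). Topical treatment at 30 min, 24 h and 48 h: compounds 0.5 mg/ear, dexamethasone 0.025 mg/ear. Ears collected at 24 and 72 h and homogenized. Cytokines measured by ELISA in triplicate and expressed as pg/mL. n ≥4 animals; Dunnett's test versus control.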
# Mus musculus [3] = species: Mus musculus; assay: Antihypersensitivity activity against TNCB-induced contact hypersensitivity in BALB/c mouse ear assessed as decrease TNFalpha levels at 0.5 mg/ear measured at 24 hrs by ELISA relative to control; type: functional; procedure, shortened: as §2
# Mus musculus [4] = species: Mus musculus; assay: Antihypersensitivity activity against TNCB-induced contact hypersensitivity in BALB/c mouse ear assessed as decrease IL1-beta levels at 0.5 mg/ear measured at 72 hrs by ELISA relative to control; type: functional; procedure, shortened: as §2
# Mus musculus [5] = species: Mus musculus; assay: Antihypersensitivity activity against TNCB-induced contact hypersensitivity in BALB/c mouse ear assessed as decrease IL2 levels at 0.5 mg/ear measured after 72 hrs by ELISA relative to 24 hrs; type: functional; procedure, shortened: as §2
# Mus musculus [6] = species: Mus musculus; assay: Antihypersensitivity activity against TNCB-induced contact hypersensitivity in BALB/c mouse ear assessed as decrease IL4 levels at 0.5 mg/ear measured after 24 to 72 hrs by ELISA; type: functional, organism-based; procedure, shortened: as §2
# Mus musculus [7] = species: Mus musculus; assay: Antihypersensitivity activity against TNCB-induced contact hypersensitivity in BALB/c mouse ear assessed as decreased COX2 expression at 0.5 mg/ear after at 24 hrs by Western blotting relative to control; type: functional
# Mus musculus [8] = species: Mus musculus; assay: Antihypersensitivity activity against TNCB-induced contact hypersensitivity in BALB/c mouse ear assessed as decreased COX2 expression at 0.5 mg/ear after at 72 hrs by Western blotting relative to control; type: functional
# Mus musculus [9] = species: Mus musculus; assay: Antihypersensitivity activity against TNCB-induced contact hypersensitivity in BALB/c mouse ear assessed as inhibition of MMP9 production at 0.5 mg/ear measured at 24 hrs by Western blot analysis relative to control; type: functional
# RAW264.7 [10] = assay: Antiinflammatory activity in mouse RAW264.7 cells assessed as inhibition of LPS-induced MMP9 expression by Western blotting; type: functional, cell-based
# Procedure, shortened: (§3)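 RAW 264.7 cells were plated at 2×10^5 cells/mL and switched to DMEM with 0.5% FBS when subconfluent. They were pretreated 1 h with compound (25, 50, 100 μM) or PBS vehicle, then given LPS 1 μg/mL. Cells were lysed after 24 h. MMP-9 was measured by Western blot, normalized to β-actin, with % inhibition versus control. Three experiments.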
# RAW264.7 [11] = assay: Antiinflammatory activity in mouse RAW264.7 cells assessed as inhibition of LPS-induced MMP9 expression at 25 uM by Western blotting relative to control; type: functional; procedure, shortened: as §3
# RAW264.7 [12] = assay: Antiinflammatory activity in mouse RAW264.7 cells assessed as inhibition of LPS-induced MMP9 expression at 50 uM by Western blotting relative to control; type: functional; procedure, shortened: as §3
# RAW264.7 [13] = assay: Antiinflammatory activity in mouse RAW264.7 cells assessed as inhibition of LPS-induced MMP9 expression at 100 uM by Western blotting relative to control; type: functional; procedure, shortened: as §3
# Mus musculus [14] = assay: Antihypersensitivity against TNCB-induced contact hypersensitivity in BALB/c mouse ear assessed as inhibition of edema at 0.025 mg/ear applied […] after 30 mins, 24 hrs and 48 hrs of TNCB challenge measured after 24 hrs relative to control; type: functional
# Procedure, shortened: (§4)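 Female BALB/c mice, 7–9 weeks old, were challenged with 10 μL 1% TNCB in acetone per ear. Dexamethasone (20 μL, in acetone) was applied topically to both ears at 30 min, 24 h and 48 h after challenge. Thickness was taken by digital micrometer at 24 h or 72 h; edema is inflamed minus naive ear, with inhibition relative to control. Reported as mean ± SEM, ≥6 animals, Dunnett's test.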
# Mus musculus [15] = assay: Antihypersensitivity against TNCB-induced contact hypersensitivity in BALB/c mouse ear assessed as inhibition of edema at 0.025 mg/ear applied […] after 30 mins, 24 hrs and 48 hrs of TNCB challenge measured after 72 hrs relative to control; type: functional; procedure, shortened: as §4
# Mus musculus [16] = assay: Antihypersensitivity activity against TNCB-induced atopic dermatitis in BALB/c mouse ear assessed as inhibition of ear thickness at 0.025 mg/ear applied topically three times per week 30 min TNCB post challenge measured up to 25 days; type: functional, organism-based; conditions: in the assay text read “up to 21 days” for “up to 25 days”
# Procedure, shortened: (§5)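 BALB/c mice sensitized with 10 μL 0.3% TNCB in acetone on both inner ears at day −7, then re-challenged at the same site three times per week over days 0–21. Ear thickness measured by digital micrometer. Edema is the difference between naive and inflamed ear thickness. Inhibition calculated relative to the control group.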
# Mus musculus [17] = species: Mus musculus; assay: Antihypersensitivity activity against TNCB-induced acute contact hypersensitivity in BALB/c mouse ear assessed as inhibition of neutrophil infiltration by measuring MPO activity at 0.025 mg/ear measured after 24 to 72 hrs relative to control; type: functional
# Procedure, shortened: (§6)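 Female BALB/c mice were challenged on both ears with 10 μL 1% TNCB in acetone. Test compounds (0.5 mg/ear in EtOH–H2O 8:2) or dexamethasone (0.025 mg/ear in acetone) were applied topically at 30 min, 24 h and 48 h. Ear tissue was taken at 24 or 72 h and homogenized in phosphate buffer with 0.5% HTAB. MPO was read by TMB/H2O2, 3 min at 37 °C, A630. n ≥5 ear samples.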
# Mus musculus [18] = species: Mus musculus; assay: Antihypersensitivity activity against TNCB-induced acute contact hypersensitivity in BALB/c mouse ear assessed as inhibition of neutrophil infiltration by measuring MPO activity at 0.025 mg/ear measured after 22 days of repeated application of TNCB relative to control; type: functional
# Procedure, shortened: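 Female BALB/c mice were sensitized with 10 μL 0.3% TNCB in acetone on both inner ear surfaces, then painted with 0.3% TNCB three times weekly through days 0–21. On day 22 ears were homogenized in 50 mM PBS with 0.5% HTAB. Supernatant was read with H2O2 and tetramethylbenzidine, 3 min at 37 °C, acid-stopped, A630. Reported as mean ± SEM of ≥5 ear samples.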
# Mus musculus [19] = species: Mus musculus; assay: Antihypersensitivity activity against TNCB-induced contact hypersensitivity in BALB/c mouse ear assessed as decrease cytokines levels at 0.025 mg/ear measured at 24 hrs by ELISA relative to control; type: functional; procedure, shortened: as §2
# Mus musculus [20] = species: Mus musculus; assay: Antihypersensitivity activity against TNCB-induced contact hypersensitivity in BALB/c mouse ear assessed as decreased COX2 expression at 0.025 mg/ear after at 24 hrs by Western blotting relative to control; type: functional
# Mus musculus [21] = species: Mus musculus; assay: Antihypersensitivity activity against TNCB-induced contact hypersensitivity in BALB/c mouse ear assessed as decreased COX2 expression at 0.025 mg/ear after at 72 hrs by Western blotting relative to control; type: functional
# Mus musculus [22] = species: Mus musculus; assay: Antihypersensitivity activity against TNCB-induced contact hypersensitivity in BALB/c mouse ear assessed as inhibition of MMP9 production at 0.025 mg/ear measured at 72 hrs by Western blot analysis relative to control; type: functional
# Mus musculus [23] = species: Mus musculus; assay: Antihypersensitivity activity against TNCB-induced contact hypersensitivity in BALB/c mouse ear assessed as inhibition of MMP9 production at 0.025 mg/ear measured at 24 hrs by ELISA relative to control
# Mus musculus [24] = assay: Antihypersensitivity against TNCB-induced contact hypersensitivity in BALB/c mouse ear assessed as inhibition of edema at 0.5 mg/ear applied tropically after 30 mins, 24 hrs and 48 hrs of TNCB challenge measured after 72 hrs relative to control; type: functional; procedure, shortened: as §1
# Mus musculus [25] = assay: Antihypersensitivity activity against TNCB-induced atopic dermatitis in BALB/c mouse ear assessed as inhibition of ear thickness at 0.5 mg/ear applied topically three times per week 30 min TNCB post challenge measured on day 11 onwards; type: functional; procedure, shortened: as §5
# Mus musculus [26] = species: Mus musculus; assay: Antihypersensitivity activity against TNCB-induced acute contact hypersensitivity in BALB/c mouse ear assessed as inhibition of neutrophil infiltration by measuring MPO activity at 0.5 mg/ear measured after 72 hrs relative to control; type: functional; procedure, shortened: as §6
# Mus musculus [27] = assay: Antihypersensitivity activity against TNCB-induced atopic dermatitis in BALB/c mouse ear assessed as inhibition of ear thickness at 0.5 mg/ear applied topically three times per week 30 min TNCB post challenge measured on day 7 onwards; type: functional; procedure, shortened: as §5
# Mus musculus [28] = species: Mus musculus; assay: Antihypersensitivity activity against TNCB-induced acute contact hypersensitivity in BALB/c mouse ear assessed as inhibition of neutrophil infiltration by measuring MPO activity at 0.5 mg/ear measured after 24 hrs relative to control; type: functional; procedure, shortened: as §6
# Mus musculus [29] = species: Mus musculus; assay: Antihypersensitivity activity against TNCB-induced acute contact hypersensitivity in BALB/c mouse ear assessed as inhibition of neutrophil infiltration by measuring MPO activity at 0.5 mg/ear measured after 22 days of repeated application of TNCB relative to control; type: functional
# Procedure, shortened: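 Repeated-challenge protocol in BALB/c mice: sensitized with 10 μL 0.3% TNCB in acetone on both inner ears at day −7, then 0.3% TNCB three times weekly over days 0–21. Ears were excised on day 22 and homogenized in 0.5% HTAB phosphate buffer. MPO was read by TMB/H2O2, 3 min at 37 °C, A630. n ≥5 ear samples.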
# [30] = Inhibition of NF-kappaB activation
SMILES,inhibition (INH) (Mus musculus [1]),inhibition (INH) (Mus musculus [2]),inhibition (INH) (Mus musculus [3]),inhibition (INH) (Mus musculus [4]),fold change (FC) (Mus musculus [5]),inhibition (Mus musculus [6]),inhibition (INH) (Mus musculus [7]),inhibition (INH) (Mus musculus [8]),inhibition (INH) (Mus musculus [9]),inhibition (RAW264.7 [10]),inhibition at 25 µM (RAW264.7 [11]),inhibition at 50 µM (RAW264.7 [12]),inhibition at 100 µM (RAW264.7 [13]),other results
COC(=O)[C@]1(O)C[C@@H](OC(=O)/C=C/c2ccc(O)c(O)c2)[C@@H](O)[C@H](OC(=O)/C=C/c2ccc(O)c(O)c2)C1,45%,>50%,39%,60%,2,inactive,49%,29%,41%,Dose-dependent effect,26%,85%,90%,
C[C@@H]1C[C@H]2[C@@H]3CCC4=CC(=O)C=C[C@]4(C)[C@@]3(F)[C@@H](O)C[C@]2(C)[C@@]1(O)C(=O)CO [DEXAMETHASONE],,,,,,,,,,,,,,inhibition (INH) (Mus musculus [14]): 78%; inhibition (INH) (Mus musculus [15]): 83%; inhibition (Mus musculus [16]): Active; inhibition (INH) (Mus musculus [17]): 65%; inhibition (INH) (Mus musculus [18]): 78%; inhibition (INH) (Mus musculus [19]): 50%; inhibition (INH) (Mus musculus [20]): 48%; inhibition (INH) (Mus musculus [21]): 43%; inhibition (INH) (Mus musculus [22]): 69%; inhibition (INH) (Mus musculus [23]): 81%
CC(C)=CCc1cc(O)ccc1O[C@@H]1O[C@H](CO)[C@@H](O)[C@H](O)[C@H]1O,53%,>50%,,60%,2,inactive,,,,Dose-dependent effect,10%,72%,86%,inhibition (INH) (Mus musculus [24]): 50%; inhibition (INH) (Mus musculus [25]): 30%; inhibition (INH) (Mus musculus [26]): 43%
O=C(/C=C/c1ccc(O)c(O)c1)O[C@@H]1C[C@](O)(C(=O)O)C[C@@H](OC(=O)/C=C/c2ccc(O)c(O)c2)[C@H]1O (relative stereo),50%,>50%,53%,,2,inactive,44%,20%,66%,Dose-dependent effect,20%,42%,97%,inhibition (INH) (Mus musculus [27]): > 40%; inhibition (INH) (Mus musculus [28]): 20%; inhibition (INH) (Mus musculus [29]): 44%; inhibition [30]: Active
O=C(O[C@@H]1Cc2c(O)cc(O)cc2O[C@@H]1c1cc(O)c(O)c(O)c1)c1cc(O)c(O)c(O)c1 [EPIGALOCATECHIN GALLATE],,,,,,,,,,,70%,75%,90%,

# Reference: ChEMBL document CHEMBL1938323, “Phenolic substances from Phagnalon rupestre protect against 2,4,6-trinitrochlorobenzene-induced contact hypersensitivity” (2011)
